Data set [1] relates to MDA-MB-468. The data set can be described thus: Cytotoxicity against human MDA-MB-468 cells assessed as growth inhibition after 4 days by XTT assay. Format: functional, cell-based. To be noted: MDA-MB-468, 96 h. The essentials:
(§1)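 Cells kept in low-glucose DMEM with 10% FBS and 1% penicillin-streptomycin, seeded in 96-well plates the day before treatment. Compound exposure lasted four days, and the XTT cell proliferation kit was read on day 6 after drug addition. Dose-response cytotoxicity was measured in triplicate sets.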

Data set [2] has as its target T1, DNA repair protein RAD51 homolog 1 (Homo sapiens) (UniProt Q06609).
T1 sequence (whole entry): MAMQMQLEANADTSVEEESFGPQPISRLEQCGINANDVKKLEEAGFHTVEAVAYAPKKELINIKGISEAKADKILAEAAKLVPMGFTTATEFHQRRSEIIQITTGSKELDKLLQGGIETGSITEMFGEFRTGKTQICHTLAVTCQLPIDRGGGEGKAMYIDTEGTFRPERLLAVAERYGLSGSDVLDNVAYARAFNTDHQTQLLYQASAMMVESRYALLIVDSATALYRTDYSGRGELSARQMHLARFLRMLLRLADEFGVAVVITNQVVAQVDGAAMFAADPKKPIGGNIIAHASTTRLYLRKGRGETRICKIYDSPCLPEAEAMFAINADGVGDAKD
The data set can be described thus: Inhibition of RAD51 (unknown origin) multimerization by gel filtration method. The essentials: (§2)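 Purified RAD51 (3.2 µg) preincubated with compound at 1:10 protein:compound molar ratio, 15 min at 37°C. Then 15 min in 50 mM triethanolamine-HCl pH 7.5, 0.5 mM Mg(OAc)2, 1 mM DTT, 2 mM ATP, 100 µg/ml BSA. Run on Superdex 200 PC 3.2/30 gel filtration in the same buffer. 50 µl fractions dot-blotted onto PVDF and probed with anti-RAD51 mAb 14B4.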

Data set [3] addresses T1, DNA repair protein RAD51 homolog 1 (Homo sapiens). The experiment in a line: Inhibition of RAD51 in human HeLa cells expressing DR-GFP assessed as reduction of homologous recombination frequency at 10 to 20 uM after 24 hrs by I-SceI inducible gene conversion assay. Format: cell-based. The method in brief: (§3)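 HeLa cells stably carrying DR-GFP (puromycin 2 µg/mL selection) were transiently transfected with I-SceI vector pCBASce for 24 h to induce DSBs. They were then treated with DMSO or compound at 10 or 20 µM for another 24 h. GFP-positive percentage was measured by flow cytometry as means±SD from three independent experiments.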

Data set [4] has as its system K562. The experiment in a line: Cytotoxicity against human K562 cells assessed as growth inhibition after 4 days by XTT assay. It counts as functional, cell-based. Particulars: K562, 96 h.
Data set [5] concerns MCF7. The data set can be described thus: Cytotoxicity against human MCF7 cells assessed as growth inhibition after 4 days by XTT assay. Particulars: MCF7, 96 h. Format: functional, cell-based. The method in brief: as §1
The test system of data set [6] is MDA-MB-231. The data set can be described thus: Cytotoxicity against human MDA-MB-231 cells assessed as growth inhibition after 4 days by XTT assay. It counts as functional, cell-based. To be noted: MDA-MB-231, 96 h. The essentials:
as §1

Data set [7] has as its system MDA-MB-361. The experiment in a line: Cytotoxicity against human MDA-MB-361 cells assessed as growth inhibition after 4 days by XTT assay. It counts as functional, cell-based. To be noted: MDA-MB-361, 96 h. The essentials: as §1
The subject of data set [8] is MDA-MB-435. The experiment in a line: Cytotoxicity against human MDA-MB-435 cells assessed as growth inhibition after 4 days by XTT assay. Particulars: MDA-MB-435, 96 h. It counts as functional, cell-based. The essentials: as §1
A short description of data set [9]: Cytotoxicity against human Hs578T cells assessed as growth inhibition after 4 days by XTT assay. It counts as functional, cell-based. Particulars: Hs-578T, 96 h. The method in brief:
as §1

Data set [10] has as its system T47D. The experiment in a line: Cytotoxicity against human T47D cells assessed as growth inhibition after 4 days by XTT assay. Format: functional, cell-based. To be noted: 96 h.
In data set [11] the test system is U2OS. The data set can be described thus: Cytotoxicity against human U2OS cells assessed as growth inhibition after 4 days by XTT assay. To be noted: 96 h. It counts as functional, cell-based. The method in brief:
as §1

The subject of data set [12] is T98G. The experiment in a line: Cytotoxicity against human T98G cells assessed as growth inhibition after 4 days by XTT assay. Format: functional, cell-based. To be noted: 96 h. The essentials: as §1
Data set [13] has as its system HeLa. The experiment in a line: Cytotoxicity against human HeLa cells assessed as growth inhibition after 4 days by XTT assay. Particulars: 96 h. It counts as functional, cell-based.
Data set [14] can be described thus: Cytotoxicity against human MCF10A cells assessed as growth inhibition after 4 days by XTT assay. Format: cell-based. To be noted: MCF-10A, 96 h.
Data set [15] can be described thus: Selectivity ratio of IC50 for human MCF10A cells to IC50 for human T47D cells. It counts as ADME, cell-based, MCF-10A. Particulars: MCF10A cells versus T47D cells.
The nature of data set [16]: Selectivity ratio of IC50 for human MCF10A cells to IC50 for human T98G cells. It counts as ADME, cell-based, MCF-10A. Particulars: MCF10A cells versus T98G cells.
The target of data set [17] is T1, DNA repair protein RAD51 homolog 1 (Homo sapiens). The experiment in a line: Inhibition of RAD51 (unknown origin) multimerization at 1:10 M ratio of protein to compound after 15 mins by gel filtration method. The method in brief: as §2
The target is the same in data set [18]. The experiment in a line: Inhibition of RAD51 in human HeLa cells expressing DR-GFP assessed as reduction of homologous recombination frequency after 24 hrs by I-SceI inducible gene conversion assay. It counts as cell-based. The essentials:
as §3

pIC50: −log10 of the molar value. Activity calls are given as the source filed them. The calls are words filed in the database; no cut-off is given here.

Consider 25 compounds from ChEMBL document CHEMBL3414530, “Synthesis, molecular modeling, and biological evaluation of novel RAD51 inhibitors” (Eur J Med Chem, 2015).

Consider `O=S(=O)(Cc1ccc(C(F)(F)F)cc1)N1CCc2ccccc2[C@H]1c1c[nH]c2ccccc12`, for which, in data set [1], the pIC50 is 4.68.
The same measure, in the same setting: in the case of `O=S(=O)(Cc1ccc(C(F)(F)F)cc1)N1CCc2ccccc2[C@@H]1c1c[nH]c2ccccc12` it was 4.87; in that of `O=S(=O)(Cc1ccccc1)N1CCc2ccccc2[C@H]1c1n[nH]c2ccccc12`, 4.84.
Same read-out and setting: with `O=S(=O)(Cc1cccc(C(F)(F)F)c1)N1CCc2ccccc2[C@@H]1c1c[nH]c2ccccc12` the figure was 4.95.
Consider `O=S(=O)(Cc1ccccc1)N1C=Cc2ccccc2C1c1c[nH]c2ccccc12` (racemic), for which the pIC50 in [1] was 4.83. Further, the inhibition entry in data set [2] and in [3] was “Active” each time.
As for `COc1nccc2c(C3c4ccccc4C=CN3S(=O)(=O)Cc3ccccc3)c[nH]c12` (racemic), in data set [1], the pIC50 was 5.20.
Same read-out and setting: with `O=S(=O)(Cc1ccccc1F)N1CCc2ccccc2[C@H]1c1c[nH]c2ccccc12` the figure was 4.72.
As to `Nc1ncc([C@@H]2c3ccccc3CCN2S(=O)(=O)Cc2ccccc2)s1`, the pIC50 in data set [1] was under 4.60.
For `O=S(=O)(Cc1ccc(F)cc1)N1CCc2ccccc2[C@@H]1c1c[nH]c2ccccc12`, the pIC50 in data set [1] is 4.95.
On the same count and under the same terms, in the case of `O=S(=O)(Cc1ccccc1)N1CCc2ccccc2[C@H]1c1c[nH]c2ccccc12` it was 4.88.
On to `O=S(=O)(Cc1cccc(F)c1)N1CCc2ccccc2[C@H]1c1c[nH]c2ccccc12`, for which, in data set [1], the pIC50 is 4.76.
With `O=S(=O)(Cc1ccccc1)N1Cc2ccccc2[C@H]1c1c[nH]c2ccccc12`, the pIC50 in data set [1] is under 4.92.
In the case of `O=S(=O)(Cc1ccccc1)N1Cc2ccccc2[C@@H]1c1c[nH]c2ccccc12`, the negative logarithm of the IC50 (pIC50) is 5.44 in data set [4]; 5.51 in data set [5]; 5.46 in data set [6]; 5.35 in data set [7]; 5.40 in data set [8]; 5.31 in [9]. The pIC50 in data set [10] was 5.20; in [11], 5.33; in data set [12] it was 5.02; in [13] it was 5.44; in [14], under 4.52. Moreover, the selectivity ratio in [15] was over 4.8; in data set [16] it was over 3.2. Moreover, the inhibition result in data set [17] was “Active”. Also, in data set [18], the inhibition result was “Dose-dependent effect”.
In the case of `O=S(=O)(Cc1ccccc1)N1CCc2ccccc2[C@@H]1c1c[nH]c2ccccc12`, in data set [1], the pIC50 was 4.93.
The same measure, in the same setting: in the case of `O=S(=O)(Cc1ccccc1C(F)(F)F)N1CCc2ccccc2[C@H]1c1c[nH]c2ccccc12` it was 4.78.
On to `COc1cc2c(C3c4ccccc4C=CN3S(=O)(=O)Cc3ccccc3)c[nH]c2cn1` (racemic), for which the pIC50 in [1] was 4.90.
On to `O=S(=O)(Cc1ccccc1)N1CCc2ccccc2[C@@H]1c1n[nH]c2ccccc12`, for which, in data set [1], the pIC50 was 5.02.
For `O=S(=O)(Cc1ccc(F)cc1)N1CCc2ccccc2[C@H]1c1c[nH]c2ccccc12`, the pIC50 in [1] was 4.59.
The same measure, in the same setting: with `O=S(=O)(Cc1ccccc1C(F)(F)F)N1CCc2ccccc2[C@@H]1c1c[nH]c2ccccc12` the figure was 4.83; with `O=S(=O)(Cc1cccc(C(F)(F)F)c1)N1CCc2ccccc2[C@H]1c1c[nH]c2ccccc12`, 4.65.
Still for that read-out and setting: with `O=S(=O)(Cc1ccccc1F)N1CCc2ccccc2[C@@H]1c1c[nH]c2ccccc12` the figure was 4.90; with `O=S(=O)(Cc1ccccc1)N1CC=Cc2ccccc2[C@@H]1c1c[nH]c2ccccc12`, 4.83; with `O=S(=O)(Cc1ccccc1)N1C=Cc2ccccc2C1c1c[nH]c2ncccc12` (racemic), 5.21.
Take `O=S(=O)(Cc1cccc(F)c1)N1CCc2ccccc2[C@@H]1c1c[nH]c2ccccc12`: the pIC50 in data set [1] is 4.85.
On the same count and under the same terms, in the case of `O=S(=O)(Cc1ccccc1)N1CC=Cc2ccccc2[C@H]1c1c[nH]c2ccccc12` it was under 4.30.
